The source of these data is ChEMBL document CHEMBL4840316, “Structure-based screening for the discovery of 1,2,4-oxadiazoles as promising hits for the development of new anti-inflammatory agents interfering with eicosanoid biosynthesis pathways” (Eur J Med Chem, 2021).

Structures are written as SMILES. Calls of active or inactive are those of the source. No cut-off for these calls is given here. A value given as a limit tells only on which side of the number the result lay.

Series [1] concerns the target T1, Prostaglandin E synthase (Homo sapiens) (UniProt O14684).
T1 sequence (whole entry): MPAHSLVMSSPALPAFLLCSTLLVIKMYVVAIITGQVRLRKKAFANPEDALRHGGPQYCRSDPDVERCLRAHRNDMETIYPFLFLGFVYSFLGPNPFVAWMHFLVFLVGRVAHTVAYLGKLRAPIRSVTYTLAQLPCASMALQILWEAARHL
As to the kind of experiment: Inhibition of mPGES-1 obtained from IL-beta stimulated human A549 cells microsomes assessed as residual activity by measuring conversion of PGH2 to PGE2 at 10 uM by cell-free RP-HPLC method. The following applies: Microsome. The gist of the method:
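Microsomes from A549 cells stimulated with IL-1β (1 ng/ml) for 48 h. Diluted in 0.1 M potassium phosphate pH 7.4 with 2.5 mM glutathione. Pre-incubated 15 min on ice with compound (single 10 µM, or 0.03–10 µM for the curve) or 1% DMSO. 20 µM PGH2 added for 1 min; stopped with FeCl3/citric acid containing 11β-PGE2 standard. PGE2 measured by SPE and RP-HPLC. n = 3.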

The target of series [2] is T2, Polyunsaturated fatty acid 5-lipoxygenase (Homo sapiens) (UniProt P09917).
T2 sequence (whole entry): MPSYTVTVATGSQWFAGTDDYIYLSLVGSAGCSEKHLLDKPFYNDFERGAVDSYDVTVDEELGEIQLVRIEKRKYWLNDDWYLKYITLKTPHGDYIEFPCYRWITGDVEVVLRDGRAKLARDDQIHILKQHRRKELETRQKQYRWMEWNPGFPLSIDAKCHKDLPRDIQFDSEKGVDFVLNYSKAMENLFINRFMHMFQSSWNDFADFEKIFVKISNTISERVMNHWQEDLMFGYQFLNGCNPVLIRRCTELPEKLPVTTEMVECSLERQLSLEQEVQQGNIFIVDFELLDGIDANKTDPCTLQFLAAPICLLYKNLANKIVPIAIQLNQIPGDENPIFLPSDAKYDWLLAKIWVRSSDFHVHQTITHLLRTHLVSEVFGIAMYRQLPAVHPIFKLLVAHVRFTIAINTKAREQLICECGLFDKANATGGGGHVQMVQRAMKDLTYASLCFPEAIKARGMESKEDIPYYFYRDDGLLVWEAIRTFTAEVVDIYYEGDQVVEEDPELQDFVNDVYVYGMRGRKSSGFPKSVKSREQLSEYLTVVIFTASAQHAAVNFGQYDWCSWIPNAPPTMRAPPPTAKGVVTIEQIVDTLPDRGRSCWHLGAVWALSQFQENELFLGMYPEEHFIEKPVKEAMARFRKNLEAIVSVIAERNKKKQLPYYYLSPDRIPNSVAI
As to the kind of experiment: Inhibition of 5-LO in A23187-stimulated human intact neutrophils assessed as reduction in LTB4/5-HETE formation by measuring residual activity at 10 uM measured after 20 mins by RP-HPLC method. The class given is tissue-based. The following applies: Neutrophil. The procedure, abridged:
(§1)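 Human neutrophils at 5 × 10^6/mL in PBS with 0.1% glucose and 1 mM CaCl2. Pre-incubated with compound or 0.1% DMSO for 10 min at 37 °C. Stimulated with 2.5 µM A23187, with or without 20 µM AA, for 10 min at 37 °C. Stopped with cold methanol; PGB1 internal standard. LTB4, its trans isomers and 5-HETE quantified by SPE and RP-HPLC; % of control.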

The target of series [3] is T2, Polyunsaturated fatty acid 5-lipoxygenase (Homo sapiens). The series can be described thus: Inhibition of 5-LO in A23187/AA-stimulated human intact neutrophils assessed as reduction in LTB4/5-HETE formation by measuring residual activity at 10 uM measured after 20 mins by RP-HPLC method. The class given is tissue-based. The settings on record: Neutrophil. The procedure, abridged:
as §1

For series [4] the target is unchanged. As to the kind of experiment: Inhibition of 5-LO (unknown origin) expressed in Escherichia coli BL21 assessed as residual activity at 10 uM by RP-HPLC method relative to control. The procedure, abridged: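 Human recombinant 5-LO expressed in E. coli BL21 and purified on ATP-agarose. 0.5 µg enzyme in 1 mL PBS + 1 mM EDTA pre-incubated with compound or 0.1% DMSO for 10 min on ice. Reaction started with 20 µM AA and 2 mM CaCl2, run 10 min at 37 °C, stopped with ice-cold methanol. Products analysed; activity as % of control.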

Series [5] has as its target T3, Bifunctional epoxide hydrolase 2 (Homo sapiens) (UniProt P34913).
T3 sequence (whole entry): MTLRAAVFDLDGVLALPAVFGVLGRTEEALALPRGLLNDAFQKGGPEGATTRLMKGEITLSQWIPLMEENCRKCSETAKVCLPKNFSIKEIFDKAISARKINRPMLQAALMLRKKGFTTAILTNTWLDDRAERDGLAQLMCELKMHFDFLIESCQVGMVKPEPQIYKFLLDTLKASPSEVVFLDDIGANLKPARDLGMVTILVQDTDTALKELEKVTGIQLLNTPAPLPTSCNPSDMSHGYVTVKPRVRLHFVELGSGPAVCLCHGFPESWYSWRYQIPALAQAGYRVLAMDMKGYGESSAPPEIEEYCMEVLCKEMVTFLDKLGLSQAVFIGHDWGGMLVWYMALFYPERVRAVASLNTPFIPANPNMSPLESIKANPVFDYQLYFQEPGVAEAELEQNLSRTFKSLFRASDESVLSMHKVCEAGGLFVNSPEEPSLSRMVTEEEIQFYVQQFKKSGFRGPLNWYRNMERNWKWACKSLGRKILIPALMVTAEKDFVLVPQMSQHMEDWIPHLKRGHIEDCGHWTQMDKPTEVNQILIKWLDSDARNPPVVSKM
The series can be described thus: Inhibition of recombinant human sEH expressed in sf9 insect cells assessed as residual activity at 10 uM using PHOME as substrate preincubated for 15 mins followed by substrate addition and measured after 60 mins relative to control. The following applies: time 75.0 min. The procedure, abridged:
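Human recombinant sEH from baculovirus-infected Sf9 cells, affinity-purified. Diluted in 25 mM Tris pH 7 with 0.1 mg/mL BSA. Pre-incubated 15 min at room temperature with 10 µM compound or 0.1% DMSO. 50 µM PHOME added, run 60 min at room temperature, stopped with ZnSO4. Fluorescence read at ex 330 / em 465 nm.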

For another series, the system named is Monocyte. The series can be described thus: Cytotoxicity against human monocyte cells assessed as cell viability at 10 uM measured after 24 hrs by MTT assay. The class given is cell-based. The gist of the method:
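Human monocytes isolated from PBMC by adherence, 0.2 × 10^6 per well in buffer. Exposed to 10 µM compound or 0.5% DMSO for 24 h (37 °C, 5% CO2). MTT for 2 h, then SDS lysis (10%, pH 4.5) for 17 h. Absorbance read at 570 nm; viability as % of vehicle, n = 3.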
For orientation: Tetrazolium dyes change colour on reduction, which living cells bring about.

A further series concerns A549. As to the kind of experiment: Cytotoxicity against human A549 cells assessed as cell viability at 10 uM measured after 48 hrs by MTT assay. The class given is cell-based. The settings on record: a549, 48 h. The gist of the method:
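A549 cells in DMEM + 10% FBS, 2 × 10^4 per well, seeded in triplicate. Exposed to 10 µM compound or 0.1% DMSO for 48 h at 37 °C, 5% CO2. MTT added for 1 h, formazan dissolved in DMSO, absorbance read at 570 nm. Viability given as % of vehicle, n = 3.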

Series [6] concerns the target Prostaglandin G/H synthase 1 (Ovis aries) (UniProt P05979). The series can be described thus: Inhibition of ovine COX-1 assessed as residual activity at 10 uM using arachidonic acid as substrate preincubated for 5 mins by RP-HPLC method relative to control. The following applies: time 10.0 min.
Series [7] relates to Mus musculus. The series can be described thus: Antiinflammatory activity in zymosan-induced CD-1 mouse peritonitis model assessed as reduction in zymosan-induced IL-6 level in peritoneal exudate at 3 mg/kg, ip treated with compound for 30 mins after 4 to 24 hrs zymosan stimulation by ELISA. The class given is functional, organism-based.
Series [8] deals with Mus musculus. The series can be described thus: Antiinflammatory activity in zymosan-induced CD-1 mouse peritonitis model assessed as reduction in zymosan-induced neutrophil recruitment at 10 mg/kg, ip treated with compound for 30 mins after 4 hrs zymosan stimulation by ELISA. The class given is functional, organism-based. The gist of the method: (§2)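 Male CD-1 mice (10–14 wk, 25–30 g), n = 6/group, injected i.p. with boiled zymosan A (500 mg/kg in PBS). Compound (0.1–10 mg/kg, DMSO/saline 1:3) given i.p. 30 min afterwards. Peritoneal lavage with 2 mL PBS at 4 or 24 h. Total leukocytes counted by automated counter with trypan blue, normalized to exudate. Mean ± S.D.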
For orientation: In an ELISA, binding on a coated surface is turned into a signal by an enzyme label.

Series [9] concerns Mus musculus. The series can be described thus: Antiinflammatory activity in zymosan-induced CD-1 mouse peritonitis model assessed as reduction in zymosan-induced neutrophil recruitment at 10 mg/kg, ip treated with compound for 30 mins after 24 hrs zymosan stimulation by ELISA. The class given is functional, organism-based. The procedure, abridged:
as §2

Series [10] concerns Mus musculus. The series can be described thus: Antiinflammatory activity in zymosan-induced CD-1 mouse peritonitis model assessed as reduction in zymosan-induced IL-1beta level in peritoneal exudate at 3 mg/kg, ip treated with compound for 30 mins after 4 to 24 hrs zymosan stimulation by ELISA. The class given is functional, organism-based.
The subject of series [11] is Mus musculus. As to the kind of experiment: Antiinflammatory activity in zymosan-induced CD-1 mouse peritonitis model assessed as reduction in zymosan-induced TNF-alpha level in peritoneal exudate at 3 mg/kg, ip treated with compound for 30 mins after 4 to 24 hrs zymosan stimulation by ELISA. The class given is functional, organism-based.

Prostaglandin G/H synthase 1 (Ovis aries), sequence (P05979 whole entry, looked up): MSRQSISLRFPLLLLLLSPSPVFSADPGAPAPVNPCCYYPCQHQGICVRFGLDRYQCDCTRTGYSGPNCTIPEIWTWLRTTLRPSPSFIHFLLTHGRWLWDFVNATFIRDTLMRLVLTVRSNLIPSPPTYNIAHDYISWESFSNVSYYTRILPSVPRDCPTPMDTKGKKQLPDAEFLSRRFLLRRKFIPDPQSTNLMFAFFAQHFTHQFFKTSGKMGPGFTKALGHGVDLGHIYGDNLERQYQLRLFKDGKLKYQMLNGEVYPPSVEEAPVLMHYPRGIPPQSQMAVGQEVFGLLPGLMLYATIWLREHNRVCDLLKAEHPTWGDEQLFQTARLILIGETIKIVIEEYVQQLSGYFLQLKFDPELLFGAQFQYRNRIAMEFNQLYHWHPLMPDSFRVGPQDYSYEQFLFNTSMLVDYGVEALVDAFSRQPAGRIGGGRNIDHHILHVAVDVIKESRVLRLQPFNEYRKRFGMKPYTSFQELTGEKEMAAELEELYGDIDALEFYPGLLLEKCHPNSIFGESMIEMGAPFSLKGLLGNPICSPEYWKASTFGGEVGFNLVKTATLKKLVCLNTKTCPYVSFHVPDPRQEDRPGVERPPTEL

In the case of `OCc1ccc(Cc2nc(-c3ccc(-c4ccsc4)cc3)no2)cc1`, the figures for the Activity in [1], in [2] and in [3] were 93.1%, 73.6% and 65.2%, respectively.

Consider `CC(c1ccc(O)cc1)c1nc(-c2ccc(-c3ccsc3)cc2)no1` (configuration not stated), for which the Activity is 62.9% in series [1]; 6.02% in series [2]; 7.54% in [3]; 61.8% in [4]; > 50% in series [5]; “Non-Toxic” in the series on Monocyte. The values for the Activity result (in the series on A549; in series [6]) were “Non-Toxic” and 22.5%, respectively.

On to `N[C@H](c1ccc(O)cc1)c1nc(-c2ccc(-c3ccsc3)cc2)no1`, for which the Activity stood at 67.6% in [1], 47.5% in series [2] and 50.3% in series [3].

Consider `Nc1ccc(O)c(-c2nc(-c3ccc(-c4ccsc4)cc3)no2)c1`, for which the results for the Activity in [1], in series [2] and in series [3] were 81.9%, 84.3% and 29.6%, respectively.

For `Oc1cccc(-c2nc(-c3ccc(-c4ccsc4)cc3)no2)c1`, the figures for the Activity in series [1], in series [2] and in series [3] were 84.1%, > 100% and > 100%, respectively.

Regarding `C[C@@H]1C[C@H]2[C@@H]3CCC4=CC(=O)C=C[C@]4(C)[C@@]3(F)[C@@H](O)C[C@]2(C)[C@@]1(O)C(=O)CO`, the outcome with Mus musculus [7], in the series with Mus musculus [8], with Mus musculus [9], with Mus musculus [10] and in the series on Mus musculus [11] was Active.

Consider `CC(N)(Cc1ccc(O)cc1)c1nc(-c2ccc(-c3ccsc3)cc2)no1` (configuration not stated), for which the Activity in series [1] came to 84.7%; in [2], 78%; in series [3] it was 61.3%.

Regarding `c1cc(-c2nc(-c3ccc(-c4ccsc4)cc3)no2)c2cc[nH]c2c1`, the figures for the Activity in [1], in [2] and in series [3] were 63.2%, 59.7% and 99.3%, respectively.

Regarding `N[C@@H](Cc1ccc(O)cc1)c1nc(-c2ccc(-c3ccsc3)cc2)no1`, the Activity in [1] amounted to 82.7%; in series [2] it was 95%; in series [3] it was 74.4%.

Consider `CC(=O)N1C[C@H](O)C[C@H]1c1nc(-c2ccc(-c3ccsc3)cc2)no1`, for which the values for the Activity in series [1], in [2] and in [3] were 82.2%, 92.6% and 89.5%, respectively.
